Data as given in ChEMBL document CHEMBL4014355 (J Med Chem, 2017).
The source made the active and inactive calls. The calls are words filed in the database; no cut-off is given here. Bridge positions count the residues as written; N and C are the ends. Square brackets hold non-standard residues; d marks the D form. Peptide text beside a SMILES is read from it. * marks the point of attachment. Arg(Me2s) = CN=C(NC)NCCC[C@H](N)C(=O)O; Arg(Me) = CNC(=N)NCCC[C@H](N)C(=O)O; d(αMeK) = C[C@@](N)(CCCCN)C(=O)O; dPhg = N[C@@H](C(=O)O)c1ccccc1; dOrn = NCCC[C@@H](N)C(=O)O; dDab = NCC[C@@H](N)C(=O)O; Isobutyryl = CC(C)C(=O)*; dDap = NC[C@@H](N)C(=O)O; Abu = CC[C@H](N)C(=O)O

Tests used:
[1] = target: MLL1-ASH2L/RbBP5/WDR5/DPY30 (Homo sapiens, UniProt P61964); assay: Inhibition of human N-terminal GST-tagged MLL1 (3735 to 3973 residues) interaction with human full length N-terminal 6xHis-tagged ASH2L/N-terminal 6xHis-tagged human full length RbBP5/human N-terminal 6xHis-tagged WDR5/human full length N-terminal 6xHis-tagged DPY30 assessed as decrease in H3K4me1-2 methylation preincubated for 30 mins followed by SAM/nucleosome mixture addition measured after 120 mins in absence of light by AlphaLISA assay; assay type: protein assay
[2] = Inhibition of 5-FAM tracer binding to WDR5 delta23 mutant (24 to 334 residues) (unknown origin) expressed in Escherichia coli Rosetta 2 (DE3) cells after 3 hrs by fluorescence polarization assay; design: species or system Homo sapiens
MOLM-13 [3] = assay: Cytotoxicity against human MOLM13 cells harboring MLL-AF9 fusion protein assessed as cell growth inhibition after 4 days by WST8 assay; assay type: functional, cell-based; conditions: MOLM-13, 96 h
Outline: (§1)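 Cells (MOLM-13 with MLL-AF9, MV4-11 with MLL-AF4, HL-60 with no MLL fusion) seeded at 1 × 10^4 cells/well and exposed to a range of inhibitor concentrations for 4 days, with 0.2% DMSO final in the medium. Viability was read by WST-8 kit. Three independent experiments, each in triplicate.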

MV4-11 [4] = assay: Cytotoxicity against human MV4-11 cells harboring MLL-AF4 fusion protein assessed as cell growth inhibition after 4 days by WST8 assay; assay type: functional, cell-based; conditions: MV4-11, 96 h; outline: as §1
HL-60 = assay: Cytotoxicity against human HL60 cells lacking MLL translocation assessed as cell growth inhibition after 4 days by WST8 assay; assay type: cell-based; conditions: HL-60, 96 h; outline: as §1
[5] = Half life in human microsomes; assay type: ADME, Microsome
[6] = Half life in mouse microsomes; assay type: ADME, Microsome
[7] = Half life in rat microsomes; assay type: ADME, Microsome
[8] = Selectivity ratio of IC50 for human HL60 cells lacking MLL translocation to IC50 for human MV4-11 cells harboring MLL-AF4 fusion protein
[9] = Selectivity ratio of IC50 for human HL60 cells lacking MLL translocation to IC50 for human MOLM13 cells harboring MLL-AF9 fusion protein
[10] = target: Histone-lysine N-methyltransferase 2C (Homo sapiens) (UniProt Q8NEZ4); assay: Inhibition of MLL3 (unknown origin) H3K4 methyltransferase activity using biotinyl-H3 peptide (1 to 21 residues) and using [3H]-S adenosylmethionine as methyl donor up to 100 uM after 1 hr by scintillation counting
Chain of Histone-lysine N-methyltransferase 2C (Homo sapiens) (Q8NEZ4 whole entry, the tested form may be a part): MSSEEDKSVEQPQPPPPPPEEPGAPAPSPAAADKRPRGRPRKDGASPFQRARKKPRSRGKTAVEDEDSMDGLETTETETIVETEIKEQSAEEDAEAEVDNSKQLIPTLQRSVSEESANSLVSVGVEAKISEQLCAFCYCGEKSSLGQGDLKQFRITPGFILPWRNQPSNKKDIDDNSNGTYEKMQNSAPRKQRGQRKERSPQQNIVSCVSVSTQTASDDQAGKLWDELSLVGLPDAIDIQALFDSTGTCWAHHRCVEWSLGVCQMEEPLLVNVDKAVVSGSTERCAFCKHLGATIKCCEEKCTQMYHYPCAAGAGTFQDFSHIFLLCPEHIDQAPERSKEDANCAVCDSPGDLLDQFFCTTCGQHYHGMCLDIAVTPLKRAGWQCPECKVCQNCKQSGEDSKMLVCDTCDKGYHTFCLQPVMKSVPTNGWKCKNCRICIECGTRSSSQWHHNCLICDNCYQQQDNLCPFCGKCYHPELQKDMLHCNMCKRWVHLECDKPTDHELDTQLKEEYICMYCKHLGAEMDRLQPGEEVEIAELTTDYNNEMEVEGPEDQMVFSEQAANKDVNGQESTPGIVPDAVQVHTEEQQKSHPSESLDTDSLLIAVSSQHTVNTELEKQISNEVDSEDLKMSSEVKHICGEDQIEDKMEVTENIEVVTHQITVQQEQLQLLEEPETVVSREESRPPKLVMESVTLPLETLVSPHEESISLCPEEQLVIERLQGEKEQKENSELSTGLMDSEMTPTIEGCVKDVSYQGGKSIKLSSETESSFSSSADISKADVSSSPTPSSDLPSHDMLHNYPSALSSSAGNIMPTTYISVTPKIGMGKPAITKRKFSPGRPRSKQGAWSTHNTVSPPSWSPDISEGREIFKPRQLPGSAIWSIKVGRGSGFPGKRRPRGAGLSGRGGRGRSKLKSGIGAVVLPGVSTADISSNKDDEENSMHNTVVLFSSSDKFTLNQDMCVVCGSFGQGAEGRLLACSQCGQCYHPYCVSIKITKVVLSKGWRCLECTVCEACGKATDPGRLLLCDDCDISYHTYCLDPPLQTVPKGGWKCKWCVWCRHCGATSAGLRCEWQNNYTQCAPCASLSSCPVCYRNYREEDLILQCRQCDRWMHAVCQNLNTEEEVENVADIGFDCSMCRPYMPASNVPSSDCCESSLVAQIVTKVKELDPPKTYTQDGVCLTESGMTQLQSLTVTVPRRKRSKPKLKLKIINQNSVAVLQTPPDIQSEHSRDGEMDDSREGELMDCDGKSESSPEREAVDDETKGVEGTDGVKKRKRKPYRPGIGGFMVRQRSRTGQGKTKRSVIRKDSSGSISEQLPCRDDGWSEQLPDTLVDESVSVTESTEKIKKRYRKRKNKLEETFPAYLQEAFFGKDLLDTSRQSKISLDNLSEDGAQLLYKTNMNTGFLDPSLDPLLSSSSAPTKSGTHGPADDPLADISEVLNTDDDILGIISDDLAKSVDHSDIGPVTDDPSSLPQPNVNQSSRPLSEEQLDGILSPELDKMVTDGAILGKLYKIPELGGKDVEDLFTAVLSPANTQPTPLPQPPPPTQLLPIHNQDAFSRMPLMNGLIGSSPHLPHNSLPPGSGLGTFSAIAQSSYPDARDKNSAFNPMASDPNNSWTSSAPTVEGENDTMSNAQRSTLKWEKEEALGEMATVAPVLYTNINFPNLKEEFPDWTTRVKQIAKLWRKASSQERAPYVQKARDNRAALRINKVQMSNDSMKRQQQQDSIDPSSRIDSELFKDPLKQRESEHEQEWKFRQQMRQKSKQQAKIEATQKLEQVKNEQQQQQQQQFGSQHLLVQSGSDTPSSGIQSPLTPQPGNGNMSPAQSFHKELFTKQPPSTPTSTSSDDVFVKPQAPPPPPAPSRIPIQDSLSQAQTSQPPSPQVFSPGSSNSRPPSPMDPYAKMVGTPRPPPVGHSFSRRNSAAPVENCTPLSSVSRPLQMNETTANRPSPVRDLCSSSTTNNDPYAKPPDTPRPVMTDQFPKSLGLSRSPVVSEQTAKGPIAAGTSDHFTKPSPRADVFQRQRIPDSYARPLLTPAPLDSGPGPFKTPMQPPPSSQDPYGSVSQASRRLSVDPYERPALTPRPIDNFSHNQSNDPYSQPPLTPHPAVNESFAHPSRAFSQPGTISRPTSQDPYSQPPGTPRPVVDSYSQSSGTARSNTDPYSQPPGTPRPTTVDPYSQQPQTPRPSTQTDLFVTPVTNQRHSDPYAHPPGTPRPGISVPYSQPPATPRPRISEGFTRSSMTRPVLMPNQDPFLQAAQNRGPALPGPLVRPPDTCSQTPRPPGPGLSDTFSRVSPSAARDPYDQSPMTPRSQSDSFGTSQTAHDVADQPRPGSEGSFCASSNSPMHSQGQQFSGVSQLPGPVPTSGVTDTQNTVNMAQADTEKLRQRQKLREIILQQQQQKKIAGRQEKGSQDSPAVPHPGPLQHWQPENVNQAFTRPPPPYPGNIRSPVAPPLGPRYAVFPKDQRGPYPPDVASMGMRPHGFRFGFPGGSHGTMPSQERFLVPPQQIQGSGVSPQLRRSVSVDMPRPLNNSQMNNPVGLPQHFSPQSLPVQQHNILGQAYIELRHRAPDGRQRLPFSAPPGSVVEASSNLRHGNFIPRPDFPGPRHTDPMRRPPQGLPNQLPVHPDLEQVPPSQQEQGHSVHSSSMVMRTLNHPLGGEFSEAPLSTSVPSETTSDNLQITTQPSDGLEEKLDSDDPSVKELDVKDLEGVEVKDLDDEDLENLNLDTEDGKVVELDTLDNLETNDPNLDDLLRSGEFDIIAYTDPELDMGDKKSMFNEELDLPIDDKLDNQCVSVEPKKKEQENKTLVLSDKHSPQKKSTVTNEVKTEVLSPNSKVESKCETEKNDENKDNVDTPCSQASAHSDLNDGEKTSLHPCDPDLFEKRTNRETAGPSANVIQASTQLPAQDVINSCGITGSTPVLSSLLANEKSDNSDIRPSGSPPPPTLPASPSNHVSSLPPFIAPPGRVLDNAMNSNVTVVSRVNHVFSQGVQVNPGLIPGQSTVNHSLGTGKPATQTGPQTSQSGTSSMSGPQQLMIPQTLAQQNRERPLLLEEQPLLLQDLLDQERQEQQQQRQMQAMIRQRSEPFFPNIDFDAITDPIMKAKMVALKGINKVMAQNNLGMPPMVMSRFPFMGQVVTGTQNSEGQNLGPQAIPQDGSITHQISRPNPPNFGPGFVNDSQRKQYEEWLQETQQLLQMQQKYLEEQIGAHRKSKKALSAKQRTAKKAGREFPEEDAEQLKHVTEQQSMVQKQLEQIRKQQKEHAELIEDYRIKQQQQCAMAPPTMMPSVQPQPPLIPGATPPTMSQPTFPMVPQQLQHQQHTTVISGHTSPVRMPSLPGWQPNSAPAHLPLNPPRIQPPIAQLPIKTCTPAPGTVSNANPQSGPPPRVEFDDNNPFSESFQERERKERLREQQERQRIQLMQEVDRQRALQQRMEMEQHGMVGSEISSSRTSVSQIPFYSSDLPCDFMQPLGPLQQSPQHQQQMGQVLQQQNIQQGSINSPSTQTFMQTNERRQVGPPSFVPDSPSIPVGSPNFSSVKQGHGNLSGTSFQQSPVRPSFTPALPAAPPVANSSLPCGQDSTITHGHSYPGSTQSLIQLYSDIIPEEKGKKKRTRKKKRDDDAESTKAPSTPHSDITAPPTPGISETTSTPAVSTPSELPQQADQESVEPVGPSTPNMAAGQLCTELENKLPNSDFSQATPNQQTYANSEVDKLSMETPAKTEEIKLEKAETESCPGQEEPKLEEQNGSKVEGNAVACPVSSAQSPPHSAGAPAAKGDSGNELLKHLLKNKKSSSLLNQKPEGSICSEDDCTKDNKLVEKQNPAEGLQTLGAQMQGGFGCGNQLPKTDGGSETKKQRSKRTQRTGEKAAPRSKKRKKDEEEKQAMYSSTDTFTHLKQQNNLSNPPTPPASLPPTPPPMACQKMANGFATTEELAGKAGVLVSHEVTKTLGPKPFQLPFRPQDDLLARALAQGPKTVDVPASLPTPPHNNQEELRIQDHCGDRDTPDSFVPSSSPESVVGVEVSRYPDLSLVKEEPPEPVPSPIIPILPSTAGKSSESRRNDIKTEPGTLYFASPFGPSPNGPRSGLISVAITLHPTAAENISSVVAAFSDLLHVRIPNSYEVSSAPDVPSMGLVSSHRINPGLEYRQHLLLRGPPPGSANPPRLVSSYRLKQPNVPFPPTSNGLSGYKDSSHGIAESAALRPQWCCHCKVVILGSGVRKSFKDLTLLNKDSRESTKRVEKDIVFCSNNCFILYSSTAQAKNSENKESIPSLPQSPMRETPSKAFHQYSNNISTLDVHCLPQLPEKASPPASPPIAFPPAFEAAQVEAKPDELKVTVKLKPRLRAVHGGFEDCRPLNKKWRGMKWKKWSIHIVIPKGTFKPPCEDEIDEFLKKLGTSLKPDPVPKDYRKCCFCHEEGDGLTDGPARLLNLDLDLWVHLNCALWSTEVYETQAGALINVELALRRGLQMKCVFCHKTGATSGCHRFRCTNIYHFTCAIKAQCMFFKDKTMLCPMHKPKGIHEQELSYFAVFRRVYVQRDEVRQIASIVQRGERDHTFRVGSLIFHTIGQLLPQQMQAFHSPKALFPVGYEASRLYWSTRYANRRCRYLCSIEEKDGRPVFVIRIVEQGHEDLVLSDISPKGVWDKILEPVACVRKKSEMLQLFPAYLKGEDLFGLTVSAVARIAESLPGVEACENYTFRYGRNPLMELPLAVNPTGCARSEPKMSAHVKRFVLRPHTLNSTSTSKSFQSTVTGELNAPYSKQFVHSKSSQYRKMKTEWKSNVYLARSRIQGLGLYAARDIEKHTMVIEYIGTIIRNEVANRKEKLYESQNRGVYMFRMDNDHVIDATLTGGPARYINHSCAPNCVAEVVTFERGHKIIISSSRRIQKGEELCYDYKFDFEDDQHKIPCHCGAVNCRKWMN

MOLM-13 [11] = assay: Cytotoxicity against human MOLM13 cells harboring MLL-AF9 fusion protein assessed as cell growth inhibition after 7 days by WST8 assay; assay type: functional, cell-based; conditions: MOLM-13, 168 h
Outline: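 Long-term treatment of MOLM-13 plated at 5 × 10^4 cells/mL. Viability measured by WST-8 on day 4. Then 10% of viable cells were moved to fresh medium at the same compound concentration and cultured 3 more days, with viability read again on day 7.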

[12] = target: Histone-lysine N-methyltransferase SETD1A (Homo sapiens) (UniProt O15047); assay: Inhibition of SET1a (unknown origin) H3K4 methyltransferase activity using biotinyl-H3 peptide (1 to 21 residues) and using [3H]-S adenosylmethionine as methyl donor up to 100 uM after 1 hr by scintillation counting
MOLM-13 [13] = assay: Cytotoxicity against human MOLM13 cells harboring MLL-AF9 fusion protein assessed as cell growth inhibition at 0.10 uM after 7 days by WST8 assay; assay type: functional; conditions: MOLM-13, 168 h, read-out: GI
MV4-11 [14] = assay: Cytotoxicity against human MV4-11 cells harboring MLL-AF4 fusion protein assessed as cell growth inhibition at […] after 7 days by WST8 assay; assay type: functional; conditions: MV4-11, 168 h, read-out: GI
[15] = Stability of compound in cell culture media at 0.5 mM after 7 days by Waters ACQUITY UPLC analysis
[16] = target: Histone-lysine N-methyltransferase 2D (Homo sapiens) (UniProt O14686); assay: Inhibition of MLL4 (unknown origin) H3K4 methyltransferase activity using biotinyl-H3 peptide (1 to 21 residues) and using [3H]-S adenosylmethionine as methyl donor up to 100 uM after 1 hr by scintillation counting
[17] = target: Histone-lysine N-methyltransferase 2B (Homo sapiens) (UniProt Q9UMN6); assay: Inhibition of MLL2 (unknown origin) H3K4 methyltransferase activity using biotinyl-H3 peptide (1 to 21 residues) and using [3H]-S adenosylmethionine as methyl donor up to 100 uM after 1 hr by scintillation counting
MV4-11 [18] = assay: Cytotoxicity against human MV4-11 cells harboring MLL-AF4 fusion protein assessed as cell growth inhibition at 0.69 uM after 4 days by WST8 assay; assay type: functional; conditions: MV4-11, 96 h, read-out: GI
MV4-11 [19] = assay: Cytotoxicity against human MV4-11 cells harboring MLL-AF4 fusion protein assessed as cell growth inhibition after 7 days by WST8 assay; assay type: functional, cell-based; conditions: MV4-11, 168 h
Outline: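 MV4-11 cells (MLL-AF4) plated at 5 × 10^4 cells/mL and treated with the compound. WST-8 viability was read on day 4. Then 10% of viable cells were moved to fresh medium with the same compound concentrations and cultured 3 more days. The day-7 read was also by WST-8.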

[20] = target: Histone-lysine N-methyltransferase SETD1B (Homo sapiens) (UniProt Q9UPS6); assay: Inhibition of […] (unknown origin) H3K4 methyltransferase activity using biotinyl-H3 peptide (1 to 21 residues) and using [3H]-S adenosylmethionine as methyl donor up to 100 uM after 1 hr by scintillation counting
MOLM-13 [21] = assay: Cytotoxicity against human MOLM13 cells harboring MLL-AF9 fusion protein assessed as cell growth inhibition at 0.38 uM after 4 days by WST8 assay; assay type: functional; conditions: MOLM-13, 96 h, read-out: GI

Row | Compound | IC50 [1] [nM] | IC50 [2] [nM] | Ki [2] [nM] | IC50 (MOLM-13 [3]) [nM] | IC50 (MV4-11 [4]) [nM] | IC50 (HL-60) [nM] | half-life [5] [h] | half-life [6] [h] | half-life [7] [h] | further results
1 | CC[C@@H]1NC(=O)[C@H](CCCNC(=N)N)NC(=O)[C@H](NC(=O)C(C)C)CNC(=O)[C@@H](c2ccccc2)NC1=O (Isobutyryl-[dDap]R[Abu][dPhg]; lactam 1-C) | > 10000 | 1190 | 242 | – | – | – | – | – | – | –
2 | CC[C@@H]1NC(=O)[C@H](CCCNC(=N)NC)NC(=O)[C@](C)(NC(=O)C(C)C)CCCCNC(=O)[C@@H](c2ccccc2)NC1=O (Isobutyryl-[d(αMeK)][Arg(Me)][Abu][dPhg]; lactam 1-C) | 452 | 1.1 | < 1 | 3600 | 4300 | > 100000 | – | – | – | –
3 | CCC(CC)(NC(=O)C(C)C)C(=O)N[C@@H](CCCNC(=N)N)C(=O)NC1(C(=O)NC(c2ccccc2)c2ccccc2)CCCC1 | – | – | – | – | – | – | 0.0667 | 0.733 | 0.567 | –
4 | CC[C@@H]1NC(=O)[C@H](CCCNC(=N)N)NC(=O)[C@](C)(NC(=O)C(C)C)CCCNC(=O)[C@@H](c2ccccc2)NC1=O.O=C(O)C(F)(F)F | 84.8 | 0.97 | < 1 | 1280 | 1290 | 46800 | > 1 | > 1 | > 1 | Ratio IC50 [8]: >30; Ratio IC50 [9]: >30
5 | CC[C@@H]1NC(=O)[C@H](CCCNC(=N)N)NC(=O)[C@H](NC(=O)C(C)C)CCNC(=O)[C@@H](c2ccccc2)NC1=O (Isobutyryl-[dDab]R[Abu][dPhg]; lactam 1-C) | 1800 | 6.2 | 0.8 | 42800 | 43400 | > 100000 | – | – | – | –
6 | CC[C@@H]1NC(=O)[C@H](CCCNC(=N)NC)NC(=O)[C@](C)(NC(=O)C(C)C)CCNC(=O)[C@@H](c2ccccc2)NC1=O.O=C(O)C(F)(F)F | 12.7 | 0.9 | < 1 | 210 | 250 | 8560 | > 1 | > 1 | > 1 | Ratio IC50 [8]: >30; inhibition [10]: inactive; IC50 (MOLM-13 [11]): 100 nM; inhibition [12]: inactive; inhibition of growth at 0.1 µM (MOLM-13 [13]): > 95%; inhibition of growth at […] (MV4-11 [14]): > 95%; Ratio IC50 [9]: >30; Stability [15]: Stable; inhibition [16]: inactive; inhibition [17]: inactive; inhibition of growth at 0.69 µM (MV4-11 [18]): 75%; IC50 (MV4-11 [19]): 290 nM; inhibition [20]: inactive; inhibition of growth at 0.38 µM (MOLM-13 [21]): 75%
7 | CC[C@@H]1NC(=O)[C@H](CCCNC(=N)N)NC(=O)[C@](C)(NC(=O)C(C)C)CCNC(=O)[C@@H](c2ccccc2)NC1=O.O=C(O)C(F)(F)F | 12.6 | 1.08 | < 1 | 280 | 460 | 17400 | > 1 | > 1 | > 1 | Ratio IC50 [8]: >30; Ratio IC50 [9]: >30
8 | CC[C@@H]1NC(=O)[C@H](CCCNC(=N)N)NC(=O)[C@](C)(NC(=O)C(C)C)CCCCN(C)C(=O)[C@@H](c2ccc(F)cc2)NC1=O.O=C(O)C(F)(F)F | 138 | 1.6 | < 1 | 16200 | 5200 | 60000 | > 1 | > 1 | > 1 | –
9 | CC[C@@H]1NC(=O)[C@H](CCCNC(=N)N)NC(=O)[C@](C)(NC(=O)C(C)C)CCCCCNC(=O)[C@@H](c2ccccc2)NC1=O | 1530 | 2.6 | < 1 | 37600 | 15100 | > 100000 | – | – | – | –
10 | CC[C@@H]1NC(=O)[C@H](CCCNC(=N)N)NC(=O)[C@](C)(NC(=O)C(C)C)CCCCN(C)C(=O)[C@@H](c2ccccc2)NC1=O.O=C(O)C(F)(F)F | 190 | 1.6 | < 1 | – | – | – | > 1 | > 1 | > 1 | –
11 | CC[C@@H]1NC(=O)[C@H](CCCNC(=N)N)NC(=O)[C@](C)(NC(=O)C(C)C)CCCCNC(=O)[C@@H](c2ccccc2)NC1=O.O=C(O)C(F)(F)F | – | – | – | – | – | > 100000 | > 1 | > 1 | > 1 | –
12 | CC[C@@H]1NC(=O)[C@H](CCCNC(=N)N)NC(=O)[C@](C)(NC(=O)C(C)C)CCCCN(C)C(=O)[C@@H](c2ccc(Cl)cc2)NC1=O.O=C(O)C(F)(F)F | 124 | 1.5 | < 1 | – | – | – | > 1 | > 1 | > 1 | –
13 | CC[C@H]1NC(=O)[C@@H](CCCNC(=N)N)NC(=O)[C@@](C)(NC(=O)C(C)C)CCCCNC(=O)[C@H](c2ccccc2)NC1=O | – | – | – | > 100000 | > 100000 | > 100000 | – | – | – | –
14 | CC[C@@H]1NC(=O)[C@H](CCCNC(=N)NC)NC(=O)[C@](C)(NC(=O)C(C)C)CCNC(=O)[C@H](c2ccccc2)NC1=O | 477 | 2 | < 1 | 14300 | 35000 | – | – | – | – | –
15 | CC[C@@H]1NC(=O)[C@H](CCCNC(=N)N)NC(=O)[C@H](NC(=O)C(C)C)CCCCNC(=O)[C@@H](c2ccccc2)NC1=O (Isobutyryl-[dK]R[Abu][dPhg]; lactam 1-C) | > 10000 | 298 | 60.3 | > 100000 | > 100000 | > 100000 | – | – | – | –
16 | CC[C@@H]1NC(=O)[C@H](CCCNC(=N)N)NC(=O)[C@H](NC(=O)C(C)C)CCCNC(=O)[C@@H](c2ccccc2)NC1=O (Isobutyryl-[dOrn]R[Abu][dPhg]; lactam 1-C) | > 10000 | 164 | 32.9 | > 100000 | > 100000 | > 100000 | – | – | – | –
17 | CC[C@@H]1NC(=O)[C@H](CCCN/C(=N/C)NC)NC(=O)[C@](C)(NC(=O)C(C)C)CCCCNC(=O)[C@@H](c2ccccc2)NC1=O (Isobutyryl-[d(αMeK)][Arg(Me2s)][Abu][dPhg]; lactam 1-C) | 1260 | 2.4 | < 1 | 31500 | 15200 | 84800 | – | – | – | –
